Screens from PubChem BioAssay.
TRPC4 inh: inhibitors of mouse TRPC4 channel | Q9QUQ5 | B-score at 10 µM | AID 2247 | hit rate 0.39% among 300,000 | HEK293 TRPC4beta/mu-opioid, DAMGO-evoked Fluo4 calcium flux; active compounds read low;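 active = B-score over 3 SD under the library average, no early fluorescence shift, positive overall ratio signal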
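test system = HEK293 cells with stable TRPC4beta plus mu-opioid receptor expression | detection = Fluo4 Ca2+ flux fluorescence | read-out = integrated fluorescence ratio relative to baseline, converted to per-well B score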
TRPC4 agonist: opens the mouse TRPC4 cation channel; Q9QUQ5; HEK293 TRPC4beta/mu-opioid, Fluo4 calcium fluorescence; active compounds read high; B-score at 10 µM; hit rate 0.49% among 310,000;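 active = B-score above 5 SD of library B-scores, and initial fluorescence ratio not above library mean plus 5 SD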;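 also: positive B-score marks a calcium rise read as TRPC4 activation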
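Test system: HEK293 cells stably co-expressing mouse TRPC4beta and mu-opioid receptor | Schedule: Fluo4 dye loading 45 min at room temperature, 110 s recording | Measured by: Kinetic Fluo4 calcium fluorescence, 5 s baseline at 1 Hz | Evaluation: B score of integrated ratio | Controls: Buffer (low) and maximal DAMGO (high)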
TRPC4 potent: allosteric potentiators of mouse TRPC4 channel | HEK293 TRPC4beta/mu-opioid, DAMGO EC20, Fluo-4 Ca2+ flux; active compounds read high | Q9QUQ5 | B-score at 10 µM | hit rate 0.42% among 310,000;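 active = B-score of calcium response area above 5 SD of library B-scores, with initial fluorescence ratio within 5 SD of library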
TRPC6 activator: activators of mouse TRPC6 channel; HEK293-TRPC6 membrane potential dye fluorescence; active compounds read high; B-score at 10 µM; hit rate 0.13% among 310,000;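 active = B-score of the integrated fluorescence ratio above library mean plus 3 SD, and starting fluorescence ratio within library mean plus 5 SD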;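 also: higher score means more depolarization so channel activation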
Target sequence (Q61143 whole entry, looked up): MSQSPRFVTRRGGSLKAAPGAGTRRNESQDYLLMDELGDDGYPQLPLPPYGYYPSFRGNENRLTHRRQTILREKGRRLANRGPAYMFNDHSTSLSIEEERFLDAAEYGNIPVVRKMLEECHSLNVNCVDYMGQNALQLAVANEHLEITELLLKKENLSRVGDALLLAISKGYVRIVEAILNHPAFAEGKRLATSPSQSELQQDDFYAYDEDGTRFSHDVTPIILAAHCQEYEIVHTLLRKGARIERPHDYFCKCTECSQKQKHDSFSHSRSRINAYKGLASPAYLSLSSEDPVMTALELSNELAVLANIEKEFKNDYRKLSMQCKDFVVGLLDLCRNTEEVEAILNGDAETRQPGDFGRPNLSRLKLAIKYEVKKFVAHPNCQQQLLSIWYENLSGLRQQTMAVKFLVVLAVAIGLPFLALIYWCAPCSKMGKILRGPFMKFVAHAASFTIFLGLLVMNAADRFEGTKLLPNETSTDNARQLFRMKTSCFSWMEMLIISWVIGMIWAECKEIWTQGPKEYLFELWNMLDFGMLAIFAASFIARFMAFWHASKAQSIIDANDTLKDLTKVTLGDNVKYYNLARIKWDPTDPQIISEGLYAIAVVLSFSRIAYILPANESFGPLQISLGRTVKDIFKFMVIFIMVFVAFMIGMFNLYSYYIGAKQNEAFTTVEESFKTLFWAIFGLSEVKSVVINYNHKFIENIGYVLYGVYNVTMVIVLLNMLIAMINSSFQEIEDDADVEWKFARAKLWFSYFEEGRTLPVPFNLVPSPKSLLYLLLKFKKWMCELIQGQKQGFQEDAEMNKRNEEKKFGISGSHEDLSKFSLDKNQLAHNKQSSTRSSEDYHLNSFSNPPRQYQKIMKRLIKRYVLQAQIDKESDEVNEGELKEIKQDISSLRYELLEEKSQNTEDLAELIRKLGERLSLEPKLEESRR
TRPC6 inh: inhibitors of mouse TRPC6 channel; Q61143; HEK293-TRPC6, membrane potential dye, ACh-evoked depolarization; active compounds read low; B-score at 10 µM; hit rate 1.1% among 310,000; AID 2553;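 active = B-score under library mean minus 3 SD, initial fluorescence not abnormally high, positive integrated signal ratio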;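 also: B-score derived from integrated fluorescence ratio over the kinetic read; more negative B-score means stronger inhibition of depolarization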
TRPC4 sel inh 2: second selectivity test of TRPC6 inhibitors: effect on mouse TRPC4 | inhibition, % at 10 µM | shares compounds with TRPC6 inh | HEK293 TRPC4/MOR, membrane potential dye fluorescence; channel activated by saturating DAMGO dose | hit rate 42% among 920;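 active = compounds whose fluorescence signal differed from control wells by over 3 SD, either direction, in both duplicate plates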
TRPC4 spec: mouse TRPC4 off-target activity of TRPC6 inhibitors; activity change, negative = inhibition, % at 10 µM; shares compounds with TRPC6 inh; HEK293 TRPC4/mu-opioid, membrane potential fluorescence; AID 2777; hit rate 61% among 920;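 active = rise or fall in signal beyond 3 SD of buffer-only wells in both replicate plates, either sign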;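 also: integrated kinetic ratio of fluorescence range over baseline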
HEK293 MPD ctr 2-1: second check of TRPC6 inhibitor effects in parental HEK293 cells; shares compounds with TRPC6 inh; parental HEK293 membrane potential dye fluorescence; maximal acetylcholine challenge after compound addition; signal change vs control, % at 10 µM; hit rate 31% among 920;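 active = membrane potential signal moving either way by over 3 SD of the maximum-effect control, in both duplicate plates, meaning non-specific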
HEK293 MPD ctr-1: parental HEK293 nonspecific activity of TRPC6 inhibitors; hit rate 60% among 920; membrane potential signal change, % at 10 µM; AID 2780; parental HEK293 membrane potential dye fluorescence; shares compounds with TRPC6 inh;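 active = membrane potential signal shifting up or down by more than 3 SD of buffer-only wells, on both duplicate plates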
HEK293 MPD ctr-2: checks TRPC6 modulator effects in parental HEK293 cells; hit rate 51% among 2,400; shares compounds with TRPC6 inh; membrane potential signal change, % at 10 µM; membrane potential dye fluorescence;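 active = membrane potential signal moves up or down beyond 5 SD from buffer-only wells, on both duplicate plates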
HEK293 MPD ctr 2-2: parental HEK293 nonspecific activity of TRPC6 modulators, second screen. shares compounds with TRPC6 inh. membrane potential dye fluorescence; after compound, maximal acetylcholine stimulation. inhibition, % at 10 µM. hit rate 14% among 2,400;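 active = membrane potential signal drops by more than 5 SD from the mean control signal, in both duplicate plates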
TRPC4 ctr mod: mouse TRPC4 off-target activity of TRPC6 modulators; AID 488927; percent change from control (negative = decrease, positive = increase), % at 10 µM; hit rate 69% among 2,400; HEK293 TRPC4/mu-opioid, membrane potential fluorescence; shares compounds with TRPC6 inh;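 active = membrane potential signal moved up or down beyond 5 SD of buffer control wells, in both duplicate plates, actives on both sides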
TRPC4/MOR inh 2: second selectivity test of TRPC6 modulators against mouse TRPC4; shares compounds with TRPC6 inh; HEK293 TRPC4/mu-opioid, membrane potential dye fluorescence; stimulated with maximal-effect DAMGO; inhibition, % at 10 µM; hit rate 55% among 2,400; AID 488928;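 active = drop in membrane potential signal beyond 5 SD of the control wells in both duplicate plates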;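 also: TRPC4 counter screen for TRPC6 hits run under conditions tuned for TRPC6 not TRPC4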
TRPC6 block conf: confirmation of mouse TRPC6 inhibitors. shares compounds with TRPC6 inh. HEK293-TRPC6, membrane potential dye, ACh-evoked depolarization. inhibition, % at 10 µM. hit rate 43% among 3,300. AID 488960;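 active = fluorescence ratio falls more than 5 SD below the full-stimulation control mean, in both duplicate runs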;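 also: integrated fluorescence ratio of peak minus minimum over baseline after agonist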
TRPC6 act conf: confirmation of mouse TRPC6 activators; hit rate 11% among 2,800; HEK293-TRPC6 membrane potential dye fluorescence, FDSS; AID 488961; activation, % at 10 µM; shares compounds with TRPC6 inh;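 active = ratio signal rise beyond 5 SD above unstimulated control wells' mean, seen in both duplicate runs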
Hits are given with their value; . = inactive; / = no result shown. Compounds with a hit are over-represented: about 2.3% of the library has one in this group of screens.

SMILES	TRPC4 inh	TRPC4 agonist	TRPC4 potent	TRPC6 activator	TRPC6 inh	HEK293 MPD ctr-2	HEK293 MPD ctr 2-2	TRPC4 ctr mod	TRPC4/MOR inh 2	TRPC6 block conf	TRPC6 act conf	others
Cc1nc(Nc2ccncc2)c2oc3ccccc3c2n1	.	.	.	.	-6.4	106%	113%	11%	.	56%	.
Cc1nn(C(=O)N2CCOCC2)c(C)c1C	.	.	.	.	-5.5	.	.	.	.	.	.
CN1CCN(CCCNC(=O)c2ccc3c(c2)N(Cc2ccccc2)CCS3)CC1	.	.	.	.	-7.93	/	/	/	/	.	.	TRPC4 sel inh 2=62.5%;TRPC4 spec=.;HEK293 MPD ctr 2-1=.;HEK293 MPD ctr-1=.
COc1cc(NC2=Nc3cccc4cccc2c34)cc(OC)c1OC	.	.	.	.	-5.07	.	.	.	32.5%	.	.
CCOc1ccc(CNCCNC(=O)c2nonc2N)cc1	.	.	.	.	.	/	/	/	/	/	/
O=C(N/N=C/c1sc(N2CCOCC2)nc1-c1ccccc1)c1cccc(S(=O)(=O)N2CCCC2)c1	.	.	.	.	-5.93	453.5%	.	-55.5%	.	.	.
CC(C)(O)C#Cc1ccc(CN2CCN(C3CCCCC3)C(CCO)C2)s1 (stereo unspecified)	.	.	.	.	-7.39	/	/	/	/	.	.	TRPC4 sel inh 2=.;TRPC4 spec=.;HEK293 MPD ctr 2-1=.;HEK293 MPD ctr-1=.
COC(=O)c1cn(CCOc2ccc(C)cc2)c2ccccc12	.	.	.	.	.	/	/	/	/	/	/
COc1ccc(Nc2nc(N3CCCCC3)c3ccccc3n2)cc1	.	.	.	.	-7.49	/	/	/	/	.	.	TRPC4 sel inh 2=.;TRPC4 spec=.;HEK293 MPD ctr 2-1=.;HEK293 MPD ctr-1=.
COc1cccc(N2CCN(S(=O)(=O)c3c(C)[nH]c(C)c3C(=O)N3CCCCC3)CC2)c1	.	.	.	.	.	/	/	/	/	/	/
Nc1c(-c2ccccc2)sc2ccc3ccccc3[n+]12	.	.	.	.	-5	-99%	.	-18%	.	44%	.
CSc1nsc(SC)c1NC(=O)Nc1ccccc1C	.	.	.	.	.	/	/	/	/	/	/
COc1ccc(CCn2c(=N)c(C(=O)NCc3ccco3)cc3c(=O)n4ccccc4nc32)cc1	.	.	.	.	-5.89	-163.5%	.	-36.0%	.	.	.
C/C(=N\NC(=O)c1nnn(-c2nonc2N)c1CN(C)c1ccccc1)c1ccccc1O	.	.	.	.	.	/	/	/	/	/	/
CC[n+]1c(/C=C/c2ccc(OC)c(OC)c2)ccc2ccccc21	.	.	.	.	-8.11	-214.5%	.	-52.5%	40.0%	.	.
O=C(c1ccc(S(=O)(=O)Nc2ccccc2F)cc1)N1CCCCCC1	.	.	.	.	.	/	/	/	/	/	/
CN(C1=C(NC(=O)c2ccc(Cl)cc2)C(=O)c2ccccc2C1=O)c1ccccc1	.	.	.	.	-5.14	-99.5%	.	-31.5%	65.0%	.	.
COc1ccc(NC(=O)C2CCCN(CCCc3ccccc3)C2)cc1OCC(C)C (stereo unspecified)	.	.	.	.	-7.29	/	/	/	/	.	.	TRPC4 sel inh 2=75.5%;TRPC4 spec=.;HEK293 MPD ctr 2-1=225.5%;HEK293 MPD ctr-1=.
CCOC(=O)c1[nH]ncc1CN1CCCC(C(=O)c2ccc(SC)cc2)C1 (stereo unspecified)	.	.	.	.	-5.7	.	.	11%	30%	.	/
O=C(CN1CCCCC1)Nc1ccc(N2CCCCCC2)cc1	.	.	.	.	-6.6	.	.	.	36%	54%	.
COc1ccc2nc(N(CCN(C)C)C(=O)c3ccc4c(c3)OCCO4)sc2c1	.	.	.	.	-5.06	.	.	-23.5%	72.0%	64.0%	.
CC(C)N1CCC2(CC1)N=C(c1ccc3c(c1)OCO3)CC(c1cc(Cl)ccc1O)N2 (stereo unspecified)	.	.	.	.	-7.1	/	/	/	/	.	.	TRPC4 sel inh 2=34%;TRPC4 spec=.;HEK293 MPD ctr 2-1=.;HEK293 MPD ctr-1=.
O=C(c1cccc(C(F)(F)F)c1)C1CCCN(Cc2ccc(OCCO)cc2)C1 (stereo unspecified)	.	.	.	.	.	/	/	/	/	/	/
COc1cc(/C=C2/C(=O)NN(c3ccc(Cl)c(Cl)c3)C2=O)cc([N+](=O)[O-])c1O	.	.	.	.	.	/	/	/	/	/	/
COc1ccc(CCNC(=O)Cn2cnc3c(nnn3Cc3ccc(C)cc3)c2=O)cc1OC	.	.	.	.	.	/	/	/	/	/	/
SMILES	TRPC4 inh	TRPC4 agonist	TRPC4 potent	TRPC6 activator	TRPC6 inh	HEK293 MPD ctr-2	HEK293 MPD ctr 2-2	TRPC4 ctr mod	TRPC4/MOR inh 2	TRPC6 block conf	TRPC6 act conf	others
N/C(=N\OC(=O)COc1ccc2ccccc2c1)c1ccncc1	.	.	.	.	.	/	/	/	/	/	/
CCN(CC)CC(=O)Nc1ccc(-c2nc3cc(NC(=O)CN(CC)CC)ccc3o2)cc1	.	.	.	.	-8.7	/	/	/	/	.	/	TRPC4 sel inh 2=72%;TRPC4 spec=.;HEK293 MPD ctr 2-1=.;HEK293 MPD ctr-1=.
CCCc1nnc(NC(=O)C2CC(=O)N(CCc3ccc(F)cc3)C2)s1 (stereo unspecified)	.	.	.	.	.	/	/	/	/	/	/
CCCOc1ccc(N2C(=O)CC(N3CCN(c4nc5ccccc5s4)CC3)C2=O)cc1 (stereo unspecified)	.	.	.	.	.	/	/	/	/	/	/
Cc1cc(N2CCN(c3ccc(C(F)(F)F)cc3[N+](=O)[O-])CC2)c2ccccc2n1	.	.	.	.	-6.3	.	.	-12%	67%	.	.
CNC(=O)NC(=O)COC(=O)/C=C/c1cccc(Br)c1	.	.	.	.	-8.5	/	/	/	/	.	.	TRPC4 sel inh 2=.;TRPC4 spec=.;HEK293 MPD ctr 2-1=.;HEK293 MPD ctr-1=.
CC(C)c1ccc(NC(=O)C2CC3CCC2C3)cc1 (stereo unspecified)	.	.	.	.	.	/	/	/	/	/	/
CCOc1ccc(CNCCc2ccc(S(N)(=O)=O)cc2)cc1	.	.	.	.	.	/	/	/	/	/	/
O=[N+]([O-])c1cccc(-c2nnc(-c3ccccc3)o2)c1	.	.	.	.	.	/	/	/	/	/	/
CN1C=C/C(=C\c2cc[n+](C)c3ccccc23)c2ccccc21	.	.	.	.	-5.79	-265.0%	.	-27.0%	31.5%	.	.
